Reference: PMC9780517 (Experimental and Therapeutic Medicine, 2022)
“Also recorded” adds a separate entry of the source.

Legend:
hiPSC-CMs [1] = test: Myocardial cell activity; assay type: cell-based, human; details: concentration relative to ETPC
Method in brief: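 Human iPSC-derived cardiomyocytes (mostly ventricular; four batches) were grown 14-21 days on fibronectin-coated impedance/field-potential sensor plates at 37°C, 5% CO2. The medium was changed on dosing day, and test compound was added 3-4 h later, with 0.1% DMSO as control. Reads were taken every 30 min for 2 h, then every 2 h for >24 h. There were 3-4 concentrations, triplicate wells each. Ampl and BPM were normalized to pre-dose values.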

[2] = ref 21 (Blinova et al); cited from earlier work
hiPSC-CMs [3] = test: Field potential; assay type: cell-based, human
[4] = after intravenous administration; cited from earlier work

| Compound | Effect on Ampl (cell activity / cell viability) (hiPSC-CMs [1]) | Effect on BPM (beats per minute) (hiPSC-CMs [1]) | Predicted risk, LR model of Blinova et al [2] | Arrhythmia-like waveforms (in words) (hiPSC-CMs [3]) | Concentration at which arrhythmia-like waveforms were observed (hiPSC-CMs [3]) | TdP incidence [4] | FPDc prolongation (in words) (hiPSC-CMs [3]; concentration relative to ETPC) |
| --- | --- | --- | --- | --- | --- | --- | --- |
| Cc1nc2n(c(=O)c1CCN1CCC(c3noc4cc(F)ccc34)CC1)CCCC2 [Risperidone] | decreased the activity of cardiomyocytes at a concentration higher than ETPC | decrease BPM | low-risk | caused arrhythmia-like waveforms | 555.6 times of the ETPC | – | – |
| CCCCc1oc2ccccc2c1C(=O)c1cc(I)c(OCCN(CC)CC)c(I)c1 [Amiodarone] | decreased the cell activity of cardiomyocytes at concentrations greater than ETPC | decreased BPM at a concentration greater than ETPC | – | – | – | ~ 15% | – |
| CC(C)COCC(CN(Cc1ccccc1)c1ccccc1)N1CCCC1 (stereo not drawn) [Bepridil] | – | – | low-risk | induce arrhythmia-like waveforms | 312.5 times of the ETPC | – | not induce FPDc prolongation; also recorded: no FPDc prolongation was observed |
